In ChEMBL document CHEMBL1122366, “Potential antiatherosclerotic agents. 3. Substituted benzoic and non benzoic acid analogues of cetaben” (1983):
“And” between values parts separate entries of the source, which are not always exact repeats. Equal entries are not always repeated.

Assays:
Rattus norvegicus [1] = assay: In vivo triglyceride lowering activity dosed at 0.10 % of the diet.; format: functional
Method in brief: (§1)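 Normal rats were dosed in the diet. Serum sterol and triglyceride levels were measured and expressed as the mean percent of control values. Significance versus control was reported at p < 0.05, 0.01 and 0.001.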

[2] = molecular target: T1, Sterol O-acyltransferase 1 (Rattus norvegicus) (UniProt O70536); assay: In vitro inhibition of acyl coenzyme A:cholesterol acyltransferase; design: concentration or dose not given beside the values; details: concentration not given here
T1 sequence (whole entry): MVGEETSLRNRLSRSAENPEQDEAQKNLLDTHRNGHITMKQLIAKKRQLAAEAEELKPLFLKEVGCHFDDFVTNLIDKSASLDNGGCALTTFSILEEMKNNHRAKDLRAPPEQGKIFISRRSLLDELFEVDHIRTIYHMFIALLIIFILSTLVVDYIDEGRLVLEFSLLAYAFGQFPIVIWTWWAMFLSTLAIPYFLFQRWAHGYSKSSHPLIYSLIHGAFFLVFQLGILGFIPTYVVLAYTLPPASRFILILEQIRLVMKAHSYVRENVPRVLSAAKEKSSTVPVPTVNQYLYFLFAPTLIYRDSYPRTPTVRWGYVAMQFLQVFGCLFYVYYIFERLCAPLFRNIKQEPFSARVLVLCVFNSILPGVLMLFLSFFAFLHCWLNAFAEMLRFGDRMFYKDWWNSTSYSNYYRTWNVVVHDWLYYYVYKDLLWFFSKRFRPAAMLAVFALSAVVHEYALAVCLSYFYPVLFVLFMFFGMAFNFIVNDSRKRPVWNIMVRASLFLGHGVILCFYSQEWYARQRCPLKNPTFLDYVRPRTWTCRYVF
Method in brief: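 Enzyme fatty acyl-CoA:cholesterol acyltransferase (ACAT), assayed in vitro at a single drug concentration of 5.2 μg/mL. The value is the mean percent inhibition of enzyme activity.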

Rattus norvegicus [3] = assay: In vivo sterol lowering activity at dose of 0.10 % of the diet; format: functional; method in brief: as §1
Rattus norvegicus [4] = assay: In vivo sterol lowering activity when dosed as 0.03 % of the diet; format: functional; method in brief: as §1

SMILES	serum triglyceride, percent of control (Rattus norvegicus [1]) [%]	inhibition [2]	serum sterol level, percent of control (Rattus norvegicus [3]) [%]	serum sterol level, percent of control (Rattus norvegicus [4]) [%]	Diet (Rattus norvegicus [1]) [%]
CCCCCCCCCCCCCCCCN(C(C)=O)c1ccc(C(=O)OCC(COC(C)=O)OC(C)=O)cc1 (configuration not stated)	111	12%	101		
CCCCCCCCCCCCCCCCNc1ccc(C(=O)OCC)cc1F	74	5%	105		
CCCCCCCCCCCCCCCCNc1csc(C#N)c1	99	< 41%	92		
CCCCCCCCCCCCCCCCN(C(C)=O)c1ccc(CO)cc1	105	< 22%	99		
CCCCCCCCCCCCCCCCNc1ccc(C(=O)OCC(O)COC)cc1 (configuration not stated)	<65	0%	<77		
CCCCCCCCCCCCCCCCNc1ccc(C(=O)NC(C)C(=O)O)cc1 (configuration not stated)	132	45%	102		
CCCCCCCCCCCCCCNc1ccc(C(=O)OCC(O)CO)cc1 (configuration not stated)	<47	27%	<80		
CCCCCCCCCCCCCCCCN(C(C)=O)c1ccc(C(=O)OCC(O)CO)cc1 (configuration not stated)	110	0%	106		
CCCCCCCCCCCCCCCCNc1ccc(C(=O)N2CCCCC2)cc1	<61	< 55%	83		
CCCCCCCCCCCCCCCCN(C(=O)C(F)(F)F)c1ccc(C(=O)N2CCCCCC2)cc1	<66	< 75%	95		
CCCCCCCCCCCCCCCCN(C(=O)C(F)(F)F)c1ccc(C(=O)C(C(=O)OCC)C(=O)OC(C)(C)C)cc1 (configuration not stated)	<64	< 49%	90		
CCCCCCCCCCCCCCCCNc1ccc(C(=O)OCC2COC(c3ccccc3)O2)cc1 (configuration not stated)	<50		84		
CCCCCCCCCCCCCCCCNc1ccc(C(=O)OCC(COC(C)=O)OC(C)=O)cc1 (configuration not stated)	<40	22%	<66		
CCCCCCCCCCCCCCCCNc1ccc(C(=O)OCC)c(F)c1	<68		90		
CCCCCCCCCCCCCCCCNc1ccc(CCCC(=O)OCC)cc1	76	0%	99		
CCCCCCCCCCCCCCCCNc1csc(C(=O)OCC)c1		< 24%	112		
CCCCCCCCCCCCCCCCN(CCCCCCCCCCCCCCCC)c1ccc(CCC(=O)OCC)cc1	84	28%	94		
CCCCCCCCCCCCCCCCN(C(C)=O)c1ccc(C(=O)OCC(O)COC(C)=O)cc1 (configuration not stated)	113	4%	97		
CCCCCCCCCCCCCCCCNc1ccc(C(=O)Oc2ccc(C(=O)OC(C)(C)C)cc2)cc1	<67		103		
CCCCCCCCCCCCCCCCNc1ccc(C#N)cc1.Cl	88		100		
CCCCCCCCCCCCCCCCNc1ccc(C#N)cc1		8% and < 30%			
CCCCCCCCCCCCCCCCNc1ccc(C(O)C(N)=O)cc1 (configuration not stated)	57	34%	94		
CCCCCCCCCCCCCCCCNc1ccc(C(=O)O)c(O)c1	<57	49%	108		
CCCCCCCCCCCCCCCCNc1ccc(C(=O)OC)c(C)c1	<60	0%	99		
CCCCCCCCCCCCCCCCNc1ccc(CO)cc1		10% and 16%			
CCCCCCCCCCCCCCCCNc1ccc(C(C)O)cc1 (configuration not stated)	93	< 33%	93		
CCCCCCCCCCCCCCCCN(C(=O)C(F)(F)F)c1ccc(C(=O)Nc2ccc(C(=O)OCC)cc2)cc1	<69	< 25%	95		

SMILES	serum triglyceride, percent of control (Rattus norvegicus [1]) [%]	inhibition [2]	serum sterol level, percent of control (Rattus norvegicus [3]) [%]	serum sterol level, percent of control (Rattus norvegicus [4]) [%]	Diet (Rattus norvegicus [1]) [%]
CCCCCCCCCCCCCCCCNc1ccc(C(=O)OCC(COC(=O)c2ccc(NCCCCCCCCCCCCCCCC)cc2)OC(C)=O)cc1	<63	2%	89		
CCCCCCCCCCCCCCCCNc1ccc(C(C#N)O[Si](C)(C)C)cc1 (configuration not stated)	<36	0%	82		
CCCCCCCCCCCCCCCCN(CCCCCCCCCCCCCCCC)c1ccc(CCCC(=O)OCC)cc1	90	18%	103		
CCCCCCCCCCCCCCCCNc1ccc(C(=O)OC)cn1			114	108	
CCCCCCCCCCCCCCCCN(C(=O)C(F)(F)F)c1ccc(C(=O)NO)cc1	91	0%	96		
CCCCCCCCCCCCCCCCN(C(=O)C(F)(F)F)c1ccc(C(=O)N2CCCCC2)cc1	<68	< 68%	92		
CCCCCCCCCCCCCCCCN(CC)c1ccc(C(=O)O)cc1		< 72%			
CCCCCCCCCCCCCCCCNc1ccc(C(=O)N(C)C)cc1	89	48%	93		
CCCCCCCCCCCCCCCCNc1ccc(C(=O)NS(=O)(=O)c2ccc(C)cc2)cc1		< 77%			
CCCCCCCCCCCCCCCCNc1ccc(C(=O)OCC(O)CO)cc1 (configuration not stated)		0%			
CCCCCCCCCCCCCCCCN(C(=O)C(F)(F)F)c1ccc(C(=O)NNC(C)=O)cc1	<61	< 50%	<81		
CCCCCCCCCCCCCCCCN(C(=O)CCCCCCCCCCCCCCC)c1ccc(C(=O)OCC(O)CO)cc1 (configuration not stated)	72	14%	99		
CCCCCCCCCCCCCCCCNc1ccc(C(=O)OC)c(F)c1	79	< 23%	99		
CCCCCCCCCCCCCCCCNc1ccc(C(=O)OCC(O)COCC)cc1 (configuration not stated)	<47	9%	<68		
CCCCCCCCCCCCCCCCNc1ccc(C(=O)OCC(COC(=O)CCCCCCCCCCCCCCC)OC(=O)CCCCCCCCCCCCCCC)cc1 (configuration not stated)	75	4%	<80		
CCCCCCCCCCCCCCCCNc1ccc(C(=O)OCC2COC(C)(C)O2)cc1 (configuration not stated)	<68	0%	86		
CCCCCCCCCCCCCCCCN(C)c1ccc(C(=O)OCC(O)CO)cc1 (configuration not stated)	93	0%	99		
CCCCCCCCCCCCCCCCNc1ccc(-c2nn[nH]n2)cc1	91	78%	89		
CCCCCCCCCCCCCCCCNc1ccc(C(=O)OC2CCCCCC2)cc1	84	0%	<87		
CCCCCCCCCCCCCCCCNc1ccc(CO)cc1.Cl	100		99		
CCCCCCCCCCCCCCCCNc1ccc(/C=N\N=C(\N)NCc2ccccc2)cc1	<49	0%	94		
CCCCCCCCCCCCCCCCNc1ncc(C(=O)OCC)cn1		13%			
CCCCCCCCCCCCCCCCNc1ccc(SCC(=O)OCC)cc1	126	13%	99		
CCCCCCCCCCCCCCCCNc1ccc(C(=O)CC(=O)OC)cc1	<47	< 43%	<84		
CCCCCCCCCCCCCCCCNc1ccc(C(=O)Oc2cccnc2)cc1		< 22%	93		92
CCCCCCCCCCCCCCCCNc1cc(C(=O)OC)cc(C(=O)OC)c1	86	6%	108		
CCCCCCCCCCCCCCCCNc1ccc(C(=O)OC/C=C/COC(=O)c2ccc(NCCCCCCCCCCCCCCCC)cc2)cc1		10%	91		
